Assays:
[1] = test system: Human immunodeficiency virus 1; assay: Cytotoxic concentration against monocyte-derived macrophage infected by the HIV-1/Ba-L strain using neutral red staining assay.; type: functional
Summary of the method: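 Compound-exposed MDM, with drug renewed twice weekly, were checked microscopically during culture. At the end of culture they were stained with neutral red, and CC50 was calculated from the optical density values. The assay was repeated with cells from a second blood donor.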

[2] = test system: Human immunodeficiency virus 1; assay: Percent inhibition at 100 uM dose of HIV-1 replication using monocyte-derived macrophages infected by the HIV-1/Ba-L strain.; type: functional
Summary of the method: (§1)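 Human monocytes were elutriated from seronegative donor PBMC and differentiated 7 days into MDM in RPMI 1640 with 10% heat-inactivated FCS. 1 million MDM were pretreated 1 h with compound and infected with 10 000 TCID50 (0.01 moi) HIV-1/Ba-L, then washed at 24 h. Medium and drug were renewed twice weekly. Read-out was supernatant RT activity, with a second donor repeat; mean ± SD.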

Oryctolagus cuniculus = organism: Oryctolagus cuniculus; assay: Inhibition of PAF-induced platelet aggregation was determined using platelet rich plasma (PRP) of New Zealand rabbits.; type: functional
Summary of the method: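 Rabbit platelet-rich plasma was incubated and stirred with antagonist for 2 min, then challenged with 2.5 nM PAF. Antagonist solutions in EtOH spanned 10^-2 to 10^-7 M. Aggregation was followed by continuous light-transmission recording and compared with PAF alone. IC50 came from dose-response curves (5-6 determinations).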

[3] = test system: Human immunodeficiency virus 1; assay: Antiviral activity towards inhibition of HIV-1 replication using monocyte-derived macrophage infected by the HIV-1/Ba-L strain.; type: functional, organism-based; summary of the method: as §1
[4] = test system: Human immunodeficiency virus 1; assay: Percent inhibition at 10 uM dose of HIV-1 replication using monocyte-derived macrophage infected by the HIV-1/Ba-L strain.; type: functional; summary of the method: as §1
[5] = test system: Human immunodeficiency virus 1; assay: Antiviral activity towards inhibition of replication of HIV-1-DAS infected monocyte-derived macrophage; type: functional, organism-based

## COc1cc(C(=O)N2CCN(C(=O)c3cc(OC)c(OC)c(OC)c3)C(COC(=O)C(C)(C)C)C2)cc(OC)c1OC (stereo not given)
[1]
  CC50: > 100 µM
[2]
  inhibition at 100 µM: 25%
Oryctolagus cuniculus
  IC50: 100 nM

## CCCN(CCC)C(=O)OCC1CN(C(=O)c2cc(OC)c(OC)c(OC)c2)CCN1C(=O)c1cc(OC)c(OC)c(OC)c1 (stereo not given)
[1]
  CC50: > 100 µM
[2]
  inhibition at 100 µM: 66%
Oryctolagus cuniculus
  IC50: 370 nM

## COc1cc(C(=O)N2CCN(C(=O)c3cc(OC)c(OC)c(OC)c3)C(COC(=O)NC(C)CC(C)C)C2)cc(OC)c1OC (stereo not given)
[1]
  CC50: > 100 µM
[2]
  inhibition at 100 µM: -2%
Oryctolagus cuniculus
  IC50: 280 nM

## COc1cc(C(=O)N2CCN(C(=O)c3cc(OC)c(OC)c(OC)c3)C(COC(=O)NCC(C)(C)C)C2)cc(OC)c1OC (stereo not given)
[1]
  CC50: > 100 µM
[2]
  inhibition at 100 µM: 74%
Oryctolagus cuniculus
  IC50: 1000 nM

## COc1cc(C(=O)N2CCN(C(=O)c3cc(OC)c(OC)c(OC)c3)C(COC(=O)N3CCCC3)C2)cc(OC)c1OC (stereo not given)
[1]
  CC50: > 100 µM
[3]
  IC50: > 100 µM
Oryctolagus cuniculus
  IC50: 10000 nM

## CCC1CN(C(=O)c2cc(OC)c(OC)c(OC)c2)CCN1C(=O)c1cc(OC)c(OC)c(OC)c1 (stereo not given)
[1]
  CC50: > 100 µM
[3]
  IC50: 230 µM
Oryctolagus cuniculus
  IC50: 460 nM

## COc1cc(C(=O)N2CCN(C(=O)c3cc(OC)c(OC)c(OC)c3)C(C)C2)cc(OC)c1OC (stereo not given)
[1]
  CC50: > 100 µM
[3]
  IC50: 66 µM
Oryctolagus cuniculus
  IC50: 560 nM

## CCCCCCCCCCC1CN(C(=O)c2cc(OC)c(OC)c(OC)c2)CCN1C(=O)c1cc(OC)c(OC)c(OC)c1 (stereo not given)
[1]
  CC50: > 50 µM
[4]
  inhibition at 10 µM: 40%
Oryctolagus cuniculus
  IC50: 240 nM

## COc1cc(C(=O)N2CCN(C(=O)c3cc(OC)c(OC)c(OC)c3)C(CNC(=O)C(C)(C)C)C2)cc(OC)c1OC (stereo not given)
[1]
  CC50: > 100 µM
[3]
  IC50: > 100 µM
Oryctolagus cuniculus
  IC50: > 100000 nM

## COc1cc(C(=O)N2CCN(C(=O)c3cc(OC)c(OC)c(OC)c3)C(COC(=O)N3CCCCC3)C2)cc(OC)c1OC (stereo not given)
[1]
  CC50: > 100 µM
[3]
  IC50: 95 µM
Oryctolagus cuniculus
  IC50: 80 nM

## COc1cc(C(=O)N2CCN(C(=O)c3cc(OC)c(OC)c(OC)c3)CC2)cc(OC)c1OC
[1]
  CC50: > 100 µM
[3]
  IC50: > 100 µM
Oryctolagus cuniculus
  IC50: 1780 nM

## COc1cc(C(=O)N2CCN(C(=O)c3cc(OC)c(OC)c(OC)c3)C(COC(=O)NC(C)(C)C)C2)cc(OC)c1OC (stereo not given)
[1]
  CC50: > 100 µM
[2]
  inhibition at 100 µM: 52%
Oryctolagus cuniculus
  IC50: 130 nM

## COc1cc(C(=O)N2CCN(C(=O)c3cc(OC)c(OC)c(OC)c3)C(CO)C2)cc(OC)c1OC (stereo not given)
[1]
  CC50: > 100 µM
[3]
  IC50: > 100 µM
Oryctolagus cuniculus
  IC50: 1270 nM

## NC(=O)c1ccn2c1CS[C@@H]2c1cccnc1 (racemic) [DACOPAFANT]
Oryctolagus cuniculus
  IC50: 16000 nM

## NC(=O)c1ccn2c1CS[C@@H]2c1cccnc1 [DACOPAFANT]
[5]
  IC50: 50 µM

## CCN(CC)C(=O)OCC1CN(C(=O)c2cc(OC)c(OC)c(OC)c2)CCN1C(=O)c1cc(OC)c(OC)c(OC)c1 (stereo not given) [PMS-601]
[1]
  CC50: > 1000 µM
[3]
  IC50: 11 µM
[2]
  inhibition at 100 µM: 95%
Oryctolagus cuniculus
  IC50: 8000 nM

Reference: ChEMBL document CHEMBL1133726, “Structure-activity relationships in platelet-activating factor (PAF). 10. From PAF antagonism to inhibition of HIV-1 replication” (J Med Chem, 2000)
